Reference: ChEMBL document CHEMBL1145462, “In vivo pharmacodynamic activity of the glycopeptide dalbavancin” (Antimicrob Agents Chemother, 2007)
Converted amounts (≈) assume the structure as drawn.

Key:
Streptococcus pneumoniae [1] = assay: Bactericidal activity against penicillin-susceptible Streptococcus pneumoniae ATCC 10813 infected neutropenic Swiss ICR mouse thigh infection model assessed as drug level causing 2-log reduction of bacterial count at 0.71 mg/kg, ip dosed every 72 hrs; assay type: functional; conditions: route intraperitoneal
In short: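 Neutropenic mice (cyclophosphamide ip 150 mg/kg day −4, 100 mg/kg day −1, then every 48 h) received 0.1 ml log-phase inoculum per thigh under halothane. Intraperitoneal dalbavancin started 2 h later and was given for 6 days at q12h, q24h, q36h or q72h, two mice per regimen. Thigh CFU were counted at 144 h. Endpoint doses relative to start-of-therapy counts came from Hill-model nonlinear regression and are expressed per 24 h.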

Staphylococcus aureus [2] = assay: AUC/MBC ratio of methicillin-resistant Staphylococcus aureus infected neutropenic mouse thigh infection model at 62 mg/kg, ip administered every 72 hrs by 1-log killing experiment; assay type: functional; conditions: route intraperitoneal
Streptococcus pneumoniae [3] = assay: Antibacterial activity against Streptococcus pneumoniae 1199 by microdilution method; assay type: functional
In short: (§1)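 MIC and MBC were determined by CLSI broth microdilution, in duplicate on at least two occasions. Staphylococci were grown in Mueller-Hinton broth and agar; pneumococci were plated on sheep blood agar.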

Staphylococcus aureus [4] = assay: AUC/MBC ratio of Staphylococcus aureus Smith infected neutropenic mouse thigh infection model at 95 mg/kg, ip administered every 72 hrs by 1-log killing experiment; assay type: functional; conditions: route intraperitoneal
Staphylococcus aureus [5] = assay: AUC/MIC ratio of Staphylococcus aureus ATCC 25923 infected neutropenic mouse thigh infection model at 214 mg/kg, ip administered every 72 hrs by 2-log killing experiment; assay type: functional; conditions: route intraperitoneal
Staphylococcus aureus [6] = assay: AUC/MBC ratio of Staphylococcus aureus 31005 infected neutropenic mouse thigh infection model at 94.6 mg/kg, ip administered every 72 hrs by 1-log killing experiment; assay type: functional; conditions: route intraperitoneal
Staphylococcus aureus [7] = assay: AUC/MIC ratio of Staphylococcus aureus 33591 infected neutropenic mouse thigh infection model at 93 mg/kg, ip administered every 72 hrs by 1-log killing experiment; assay type: functional; conditions: route intraperitoneal
Staphylococcus aureus [8] = assay: Bactericidal activity against […] Staphylococcus aureus ATCC 29213 infected neutropenic Swiss ICR mouse thigh infection model assessed as drug level causing 1-log reduction of bacterial count at 10 mg/kg, ip dosed every 72 hrs; assay type: functional; conditions: route intraperitoneal
In short: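 Neutropenic thigh-infected mice were treated ip starting 2 h post-infection for 144 h, with doses given q24h or q72h. Thigh CFU were fitted to a sigmoid Hill Emax model by nonlinear least squares. The dose giving a 1-log10 reduction versus start-of-therapy counts was derived from the fit, together with the free-drug 24-h AUC/MIC.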

Staphylococcus aureus [9] = assay: Antibacterial activity against Staphylococcus aureus 31005 by microdilution method; assay type: functional; in short: as §1
Staphylococcus aureus [10] = assay: AUC/MIC ratio of Staphylococcus aureus 307109 infected neutropenic mouse thigh infection model at 31 mg/kg, ip administered every 72 hrs by static effect experiment; assay type: functional; conditions: route intraperitoneal
Staphylococcus aureus [11] = assay: AUC/MIC ratio of Staphylococcus aureus 33591 infected neutropenic mouse thigh infection model at 22.3 mg/kg, ip administered every 24 hrs by static effect experiment; assay type: functional; conditions: route intraperitoneal
Staphylococcus aureus [12] = assay: AUC/MIC ratio of Staphylococcus aureus ATCC 25923 infected neutropenic mouse thigh infection model at 185 mg/kg, ip administered every 72 hrs by 1-log killing experiment; assay type: functional; conditions: route intraperitoneal
Streptococcus pneumoniae [13] = assay: Antibacterial activity against Streptococcus pneumoniae ATCC 10813 by microdilution method; assay type: functional; in short: as §1
Staphylococcus aureus [14] = assay: AUC/MBC ratio of Staphylococcus aureus 33591 infected neutropenic mouse thigh infection model at 22.3 mg/kg, ip administered every 24 hrs by static effect experiment; assay type: functional; conditions: route intraperitoneal
Staphylococcus aureus [15] = assay: Antibacterial activity against methicillin-resistant Staphylococcus aureus in presence of 95% mouse serum; assay type: functional
In short: (§2)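 MIC determined in broth, heat-treated (100°C, 30 min) 95% mouse serum, and 95% mouse serum ultrafiltrate, using arithmetic dilutions of 0.02 mg/liter per tube. Protein binding estimated as (MIC in 95% serum − MIC in ultrafiltrate)/MIC in 95% serum.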

[16] = Cmax in bacterial pathogen-infected neutropenic Swiss ICR mouse thigh infection model at 10 mg/kg, ip; assay type: ADME, organism-based; set-up: dose 10 mg/kg, route intraperitoneal; conditions: in vivo
In short: (§3)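 Thigh-infected neutropenic mice received single intraperitoneal doses (2.5, 5, 10, 20, 40, 80 mg/kg; 0.2 ml/dose). Blood was drawn by retroorbital aspiration from groups of three mice at 0.5, 1, 2, 4, 6, 24, 48, 72 and 96 h. Plasma levels were measured by microbiologic assay with Bacillus subtilis (detection limit 0.10 mg/liter). Noncompartmental analysis was used: half-life by linear least-squares regression, AUC by trapezoidal rule.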

Streptococcus pneumoniae [17] = assay: Antibacterial activity against Streptococcus pneumoniae 1325 by microdilution method; assay type: functional; in short: as §1
Streptococcus pneumoniae [18] = assay: AUC/MIC ratio of Streptococcus pneumoniae 1293 infected neutropenic mouse thigh infection model at 1.28 mg/kg, ip administered every 72 hrs by 1-log killing experiment; assay type: functional; conditions: route intraperitoneal
Staphylococcus aureus [19] = assay: AUC/MIC ratio of methicillin-resistant Staphylococcus aureus infected neutropenic mouse thigh infection model at 85 mg/kg, ip administered every 72 hrs by 2-log killing experiment; assay type: functional; conditions: route intraperitoneal
Streptococcus pneumoniae [20] = assay: AUC/MIC ratio of Streptococcus pneumoniae ATCC 10813 infected neutropenic mouse thigh infection model at 1.54 mg/kg, ip administered every 24 hrs by 1-log killing experiment; assay type: functional; conditions: route intraperitoneal
Streptococcus pneumoniae [21] = assay: AUC/MIC ratio of Streptococcus pneumoniae ATCC 10813 infected neutropenic mouse thigh infection model at 0.82 mg/kg, ip administered every 72 hrs by 2-log killing experiment; assay type: functional; conditions: route intraperitoneal
Staphylococcus aureus [22] = assay: Antibacterial activity against Staphylococcus aureus 307109 by microdilution method; assay type: functional; in short: as §1
Staphylococcus aureus [23] = assay: Antibacterial activity against Staphylococcus aureus ATCC 25923 in presence of 95% mouse serum ultrafiltrate; assay type: functional; in short: as §2
[24] = AUC in bacterial pathogen-infected neutropenic Swiss ICR mouse thigh infection model at 40 mg/kg, ip; assay type: ADME, organism-based; set-up: dose 40 mg/kg, route intraperitoneal; conditions: in vivo; in short: as §3
Staphylococcus aureus [25] = assay: AUC/MBC ratio of Staphylococcus aureus ATCC 25923 infected neutropenic mouse thigh infection model at 160 mg/kg, ip administered every 72 hrs by static effect experiment; assay type: functional; conditions: route intraperitoneal
Streptococcus pneumoniae [26] = assay: AUC/MIC ratio of Streptococcus pneumoniae 1396 infected neutropenic mouse thigh infection model at 0.61 mg/kg, ip administered every 72 hrs by 1-log killing experiment; assay type: functional; conditions: route intraperitoneal
[27] = Half life in bacterial pathogen-infected neutropenic Swiss ICR mouse thigh infection model at 20 mg/kg, ip; assay type: ADME, organism-based; set-up: dose 20 mg/kg, route intraperitoneal; conditions: in vivo; in short: as §3
Streptococcus pneumoniae [28] = assay: AUC/MIC ratio of Streptococcus pneumoniae 1293 infected neutropenic mouse thigh infection model at 1.01 mg/kg, ip administered every 72 hrs by static effect experiment; assay type: functional; conditions: route intraperitoneal
[29] = AUC in bacterial pathogen-infected neutropenic Swiss ICR mouse thigh infection model at 2.5 mg/kg, ip; assay type: ADME, organism-based; set-up: dose 2.5 mg/kg, route intraperitoneal; conditions: in vivo
In short: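 Single-dose serum PK in thigh-infected neutropenic mice; intraperitoneal dalbavancin (0.2 ml/dose) at 2.5–80 mg/kg. Blood from groups of three mice at 0.5–96 h by retroorbital aspiration; plasma level by Bacillus subtilis microbiologic assay (detection limit 0.10 mg/liter). Noncompartmental analysis; AUC by trapezoidal rule from mean concentrations, extrapolated to infinity.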

Streptococcus pneumoniae [30] = assay: Antibacterial activity against Streptococcus pneumoniae 1329 by microdilution method; assay type: functional; in short: as §1

CN[C@H]1C(=O)N[C@@H]2Cc3ccc(cc3)Oc3cc4cc(c3O[C@@H]3O[C@H](C(=O)O)[C@@H](O)[C@H](O)[C@H]3NC(=O)CCCCCCCCC(C)C)Oc3ccc(cc3Cl)[C@@H](O)[C@@H]3NC(=O)[C@H](NC(=O)[C@@H]4NC(=O)[C@@H](NC2=O)c2cc(cc(O)c2Cl)Oc2cc1ccc2O)c1ccc(O)c(c1)-c1c(O[C@H]2O[C@H](CO)[C@@H](O)[C@H](O)[C@@H]2O)cc(O)cc1[C@@H](C(=O)NCCCN(C)C)NC3=O [DALBAVANCIN]
Activity (Streptococcus pneumoniae [1]): 0.82
Ratio (Staphylococcus aureus [2]): 48.8
MBC (Streptococcus pneumoniae [3]): 0.004 µg/mL (≈ 0.0022 µM)
MIC (Streptococcus pneumoniae [3]): 0.004 µg/mL (≈ 0.0022 µM)
Ratio (Staphylococcus aureus [4]): 78
RatioAUC/MIC (Staphylococcus aureus [5]): 367
Ratio (Staphylococcus aureus [6]): 163
RatioAUC/MIC (Staphylococcus aureus [7]): 160
Activity (Staphylococcus aureus [8]): 31
MBC (Staphylococcus aureus [9]): 0.12 µg/mL (≈ 0.0661 µM)
MIC (Staphylococcus aureus [9]): 0.06 µg/mL (≈ 0.033 µM)
RatioAUC/MIC (Staphylococcus aureus [10]): 94
RatioAUC/MIC (Staphylococcus aureus [11]): 96.2
RatioAUC/MIC (Staphylococcus aureus [12]): 317
MBC (Streptococcus pneumoniae [13]): 0.03 µg/mL (≈ 0.0165 µM)
MIC (Streptococcus pneumoniae [13]): 0.03 µg/mL (≈ 0.0165 µM)
Ratio (Staphylococcus aureus [14]): 46
MIC (Staphylococcus aureus [15]): 32 µg/mL
Cmax [16]: 34800 ng/mL
MBC (Streptococcus pneumoniae [17]): 0.008 µg/mL (≈ 0.0044 µM)
MIC (Streptococcus pneumoniae [17]): 0.008 µg/mL (≈ 0.0044 µM)
RatioAUC/MIC (Streptococcus pneumoniae [18]): 18
RatioAUC/MIC (Staphylococcus aureus [19]): 292
RatioAUC/MIC (Streptococcus pneumoniae [20]): 8.7
RatioAUC/MIC (Streptococcus pneumoniae [21]): 1.6
MBC (Staphylococcus aureus [22]): 0.12 µg/mL (≈ 0.0661 µM)
MIC (Staphylococcus aureus [22]): 0.06 µg/mL (≈ 0.033 µM)
MIC (Staphylococcus aureus [23]): 0.5 µg/mL
AUC [24]: 5360 µg·h/mL
Ratio (Staphylococcus aureus [25]): 66
RatioAUC/MIC (Streptococcus pneumoniae [26]): 4.3
half-life [27]: 7.6 h
RatioAUC/MIC (Streptococcus pneumoniae [28]): 14.1
AUC [29]: 98 µg·h/mL
MBC (Streptococcus pneumoniae [30]): 0.008 µg/mL (≈ 0.0044 µM)
MIC (Streptococcus pneumoniae [30]): 0.008 µg/mL (≈ 0.0044 µM)
